# Assay outcomes (PubChem)
# Wee1 degr inh: inhibitors of human Wee1 degradation. reporter increase, % at 5 µM. hit rate 1.2% among 220,000. HeLa Luc-Wee1K328M stability, luciferase luminescence; 100% = proteasome inhibitor MG132 effect;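 active means activation above the mean of all tested compounds plus 3 SD, set per screening run, cut at about 8.8% in these data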;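 further: cells exposed to compound for 20 h before luminescence read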
# CHOP inhibitor: blocks CHOP induction under ER stress | CHO-K1 CHOP-promoter luciferase, tunicamycin-induced, 15-18 h | inhibition, % at 10 µM | hit rate 3.8% among 220,000 | AID 2732;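 active means compounds that reduced the stress-induced luciferase reporter signal by more than about 70% of percent inhibition, limit read from the data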
# L major viab: inhibitors of Leishmania major promastigote growth; Leishmania major promastigotes, resazurin fluorescence viability; inhibition, % at 10 µM; hit rate 9% among 200,000; AID 1063;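 further: promastigotes grown with compound for 44 hours at 28 °C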
# PKD1 inh: PKD1 (human) kinase inhibition. Q15139. PKD1 kinase fluorescence polarization assay. inhibition, % (no concentration beside the values). hit rate 0.056% among 200,000. AID 797
# Rad51 HR inh: Rad51 (human) homologous recombination inhibition; Q06609; hRad51 DNA strand exchange, fluorescence dequenching; inhibition, % at 10 µM; hit rate 0.085% among 200,000;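 active means inhibition above 40% at the single screening dose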
# Target sequence (Q06609 whole entry, looked up): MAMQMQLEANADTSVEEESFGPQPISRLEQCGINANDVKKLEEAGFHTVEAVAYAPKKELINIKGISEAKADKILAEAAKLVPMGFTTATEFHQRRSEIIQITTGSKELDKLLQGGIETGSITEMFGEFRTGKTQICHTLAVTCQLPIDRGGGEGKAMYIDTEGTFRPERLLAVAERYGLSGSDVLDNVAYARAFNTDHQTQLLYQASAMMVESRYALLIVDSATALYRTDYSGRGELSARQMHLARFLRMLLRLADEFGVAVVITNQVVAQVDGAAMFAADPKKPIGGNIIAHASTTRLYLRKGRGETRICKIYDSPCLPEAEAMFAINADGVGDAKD
#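 System: human Rad51 nucleoprotein filaments preassembled on unlabelled ssDNA. Reagent: labelled 47-mer dsDNA for strand exchange. Schedule: 30-min compound preincubation and 15-min exchange, both room temperature. Measured by: FRET fluorescence dequenching, excitation 485 nm, emission 520 nm. Read-out: Fluorescence-based percent inhibition, control- and blank-normalised. Benchmarks: plate controls and plate blanks.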
# Arbovirus anti: blocks arbovirus infection; arbovirus infection cell-based antiviral screen; inhibition, % at 10 µM; hit rate 0.37% among 200,000; in the data active means inhibition above about 30%
# CHOP inh conf: confirmation of CHOP induction inhibitors. inhibition, % at 10 µM. CHO-CHOP promoter luciferase reporter, tunicamycin-induced, luminescence. shares compounds with CHOP inhibitor. hit rate 45% among 2,100;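 active means mean of three repeat readings of reporter signal inhibition above a set limit, cut at about 70% in these data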
# Hits are given with their value; . = inactive; / = no result given. Sampled rows, rich in hits. Any-hit rate of the full collection: about 12%. Unless noted, no stated cut-off is given here; in the data, active means inhibition above about 50%; inactive means the rest.
SMILES,Wee1 degr inh,CHOP inhibitor,L major viab,PKD1 inh,Rad51 HR inh,Arbovirus anti,CHOP inh conf
Cc1cccc(C(=O)NC(=S)N2CCN(C)CC2)c1,.,.,.,.,.,.,/
Cc1cc(=O)[nH]c(N/N=C/c2ccc(OC(=O)c3cccnc3)cc2)n1,.,.,.,.,.,.,/
Cc1ccc(NC(=O)C(=O)NCC2OCCc3ccccc32)cc1 (stereo unspecified),.,105,.,.,.,.,102
Cn1c(CNC(=O)OC(C)(C)C)nnc1SCC(=O)N1CCOCC1,.,.,/,/,.,/,/
Cc1ccc(NC(=O)Cn2c(O)c(N=NC(=O)c3cc4ccccc4cc3O)c3ccccc32)cc1,.,97,.,.,.,.,.
O/N=C/c1cc(Cl)ccc1OCc1ccccc1Cl,.,107.2,.,.,.,.,.
Cc1ccc(C(=O)Nc2sc3c(c2C(=O)NCc2ccco2)CCCC3)cc1,.,104.0,.,.,.,.,.
CC(C)c1cc(=O)n2[nH]c(N)nc2n1,.,.,.,.,.,.,/
Oc1ccc(/C=N/Nc2cc(N3CCOCC3)nc(N3CCOCC3)n2)cc1O,.,.,.,.,/,.,/
Cc1cccc(N/C(N)=N/c2nc(C)c(Cc3ccccc3)c(=O)[nH]2)c1,.,101,.,.,.,.,.
CCCOc1ccc(N2CC(C(=O)NC3=NCCS3)CC2=O)cc1 (stereo unspecified),.,.,.,.,.,.,/
Cc1cccc(N=Nc2cnc(N)s2)c1,.,.,/,/,.,/,/
O=C(CO)N/N=C/c1cccc(Cl)c1Cl,.,.,.,.,.,.,/
Cc1ccc(C2CC2c2n[nH]c(=S)n2-c2ccc(C)cc2)cc1 (stereo unspecified),.,100.4,.,.,.,.,.
Cc1cc(C(=O)NNC(=S)NC(=O)/C=C/c2ccccc2Cl)n[nH]1,.,108.0,77.7,.,.,.,.
O=C(N=Nc1c(O)n(Cc2ccccc2)c2ccccc12)c1cc2ccccc2cc1O,.,106,.,.,.,.,95
CC(C)Cc1nc(N2CCN(C(=O)C(C)C)CC2)c(C#N)c2c1CCC2,.,.,.,.,.,.,/
COc1ccc(C)cc1NC(=O)c1nn(C)cc1Br,.,.,/,/,.,/,/
Nc1sc(-c2ccccc2)cc1C(=O)N/N=C/c1ccc(Cl)cc1,.,.,/,/,.,/,/
C=CCc1cc(C)ccc1OCC(O)CN1CCN(c2ccccc2)CC1 (stereo unspecified),.,106.1,.,.,.,.,95.9
O=C1C2CC=C(Cl)CC2C(=O)N1CCc1c[nH]c2ccccc12 (stereo unspecified),.,.,.,.,.,.,/
CCc1ccc2[nH]c(=O)c(C(c3nnnn3Cc3ccco3)N3CCC(C)CC3)cc2c1 (stereo unspecified),.,99.2,.,.,.,.,76.6
Cc1ccc(COc2ccc(Br)cc2/C=N/O)cc1,.,109.7,.,.,.,.,104.5
O=c1cc(N2CCOCC2)oc2c(-c3ccccc3)cccc12,/,.,/,/,/,/,/
CCCCCCCC(=O)N/N=C/c1ccc(Br)cc1,.,96.9,.,.,.,.,131.8
SMILES,Wee1 degr inh,CHOP inhibitor,L major viab,PKD1 inh,Rad51 HR inh,Arbovirus anti,CHOP inh conf
Cc1ccc(/C=N/N2C(=S)SC(C)(C)C2N(O)C(=O)Nc2ccc([N+](=O)[O-])cc2)cc1 (stereo unspecified),.,103.1,.,.,.,.,78.1
Cc1ccc(C(=O)c2c(C)oc3c2C(=O)C(=O)c2ccccc2-3)cc1,.,115,100,.,.,.,.
CCCc1ccc(Oc2cn[nH]c2-c2ccc(O)cc2O)cc1,.,108.0,95.0,.,.,.,120.2
Cc1ccccc1NC(=O)CSc1nc(N)c(C#N)c(-c2cccs2)c1C#N,.,105,.,.,.,.,.
COc1ccc(-c2c[n+](CC(=O)N3c4ccccc4Sc4ccccc43)c3n2CCC3)cc1,.,.,/,/,.,/,/
Cc1cccc(-c2ncc(S(=O)(=O)C(C)(C)C)c(N)n2)c1,.,.,/,/,.,/,/
Cc1ccc(C(=O)Nc2ccc(N3CCCC3)cc2)c(C)c1,.,.,.,.,/,.,/
CCNC(=O)c1c(NC(=O)c2cc(-c3cc(C)ccc3O)n[nH]2)sc2c1CCCC2,.,100.9,.,.,.,.,106.0
O=C(CN(C1CCCCC1)S(=O)(=O)c1ccccc1)N1CCCC1,.,.,.,.,.,.,/
CCCCCCn1c(=O)c(C(=O)N/N=C/c2cccc(F)c2)c(O)c2ccccc21,.,105.1,.,.,.,.,99.7
CCC(C)C(NC(=O)OCc1ccccc1)C(=O)NC(Cc1ccc(O)cc1)C(=O)OC (stereo unspecified),.,.,.,.,.,.,/
CCCC(=O)N1N=C(c2ccccc2)CC1c1cn(C)c2ccccc12 (stereo unspecified),.,105.2,.,.,.,.,.
COc1ccc(-c2c[n+](CC(=O)c3cccs3)c3n2CCC3)cc1,.,.,/,/,/,/,/
COc1ccc(C2CC(c3ccc(Cl)cc3)Nc3nc(NC(=O)c4ccco4)nn32)cc1 (stereo unspecified),.,.,.,.,.,.,/
O=C(NC(Nc1nc2ccc([N+](=O)[O-])cc2s1)(C(F)(F)F)C(F)(F)F)c1ccccc1Cl,.,97.0,100.3,.,.,.,125.0
C=CCC(Nc1ccccc1)C12C=CC(O1)C(C(=O)OC)=C2C(=O)OC (stereo unspecified),.,111.9,.,.,.,.,.
Cc1ccc(CNC(=O)c2nn(C)c(C)c2[N+](=O)[O-])cc1,.,.,.,.,.,.,/
O=C(COC(=O)c1cccc(NC(=O)c2ccco2)c1)c1ccc(Br)cc1,.,105,99,.,.,.,.
N#Cc1c(NC(=O)c2cccnc2)sc2c1CCC2,.,.,.,.,.,.,/
CCNC(=S)N1CCC(n2cnc3ccccc32)CC1,.,.,.,.,.,.,/
CN1CC(c2ccccc2)C2(SC(=S)N(Cc3ccco3)C2=O)C12C(=O)Nc1ccccc12 (stereo unspecified),.,101.4,98.1,.,.,.,83.8
CC(=O)c1c(C)[nH]c(C(=O)Nc2nc(-c3ccc(Cl)cc3)cs2)c1C,.,.,.,.,.,.,/
O=C(O)CCCCCNC(=O)c1cccc(Br)c1,.,.,.,.,.,.,/
Cc1ccc(-n2ccc(=O)c(-c3ccnc(SCc4cccc(Cl)c4)n3)n2)cc1,.,98,.,.,.,.,.
O=C(Nc1nc2ccccc2n1Cc1ccc(Cl)cc1)c1ccco1,.,103,.,.,.,.,.
O=S(=O)(NCc1csc(-c2cccs2)n1)c1cccc(C(F)(F)F)c1,.,.,/,/,/,/,/
